Experimental data taken from PubChem BioAssay AID504383 (The Scripps Research Institute Molecular Screening Center, 2011).
Where “and” joins values, the source holds several entries; their conditions need not be identical. Equal values may be shown once. The campaign covered roughly 2,500 compounds. About 1,200 (48%) were called active.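 How the source made its calls: active means mean activation above the low control average plus 3 SD, as set in the primary screen (cut at about 12% in these data); inactive means the rest.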 The set was probably picked from earlier hits. The list shows a part of the results. Some structures have more than one record in an assay (separate samples or runs), and their calls can disagree.

target: Troponin I, cardiac muscle (Homo sapiens) + Troponin T, cardiac muscle (Homo sapiens) + Troponin C, slow skeletal and cardiac muscles (Homo sapiens) (UniProt P19429+P45379+P63316); experiment: calcium sensitizers of cardiac thin filaments – biochemical, IANBD-TnC fluorescence, triplicate, confirmation (AID 504383); settings: IANBD-labeled cardiac RTF, Ca2+ sensitivity fluorescence; at 7.2 µM; stronger effect = higher value; scaled from EC20 to saturating calcium; tested at EC20 calcium, 0.472 mM;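 further: 0% = DMSO at 0.472 mM calcium and 100% = DMSO at 2.9 mM calcium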
Procedure, shortened: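 Material: labelled regulated thin filaments; Reagent: 0.472 mM calcium; Incubation: 15 min compound incubation with filaments at 25 °C; Detection: filament fluorescence intensity; Evaluation: fluorescence increase normalised to calcium controls; Benchmarks: low control EC20 calcium, high control EC100 calcium.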

Question: With Cc1cc(S(=O)(=O)N2CCCC(C(=O)Nc3ccc(C(=O)O)cc3)C2)ccc1Cl (stereo not given) as the compound, how does the activation read?
Answer: Its activation is 41.5% (active).

Question: For CCn1cc([N+](=O)[O-])c(C(=O)Nc2ccn(Cc3ccccc3)n2)n1, which activation is on record?
Answer: The activation was 19.6% (active).

Question: How did the activation turn out when CCN(C(=O)CN1CCCc2cc(C)ccc21)c1c(N)n(Cc2ccccc2)c(=O)[nH]c1=O was run?
Answer: The activation was 6.97% (inactive).

Question: CCN(CC)S(=O)(=O)c1ccc2[nH]c(=O)[nH]c2c1 was tested. Which activation did it give?
Answer: The activation was 15.6% (active).

Question: Which activation does the source give for COc1ccc(C(=O)Cn2cnc3ccccc3c2=O)cc1OC here?
Answer: Its activation is 6.44% (inactive).

Question: With O=c1cc2c(c(-c3ccccc3)n1Cc1ccccc1)[C@H](CCO)NC2 as the compound, how does the activation read?
Answer: The activation was 16.1% (active).

Question: With CC(=O)NC(Cc1ccc(F)c(F)c1)C(=O)NC1CCN(S(=O)(=O)c2ccc(C)cc2)CC1 (stereo not given) as the compound, how does the activation read?
Answer: Its activation is 6.59% (inactive).

Question: Which activation does the source give for CCN(CC)c1ccc2c(c1)OC(N)=C(C#N)C2c1cccnc1 (stereo not given) here?
Answer: The activation was 15.4% (active).

Question: For COc1ccc(-c2nc(/C=C3\C(C)=Nc4ccccc43)c(O)o2)cc1, which activation is on record?
Answer: Its activation is 12.1% (active).

Question: Which activation does the source give for CCc1cc[n+](-c2nc3ccccc3nc2[N-]S(=O)(=O)c2ccc(Br)s2)cc1 here?
Answer: Its activation is -1.89% (inactive).

Question: COc1ccc(NC(=O)C(c2ccc(C)cc2)N(C)C(=O)Cc2cccs2)cc1 (stereo not given) was tested. Which activation did it give?
Answer: The activation was 6.31% (inactive).

Question: How did the activation turn out when COC(=O)CN(c1cc(OC)ccc1OC)S(=O)(=O)c1ccc(OC)c(OC)c1 was run?
Answer: Its activation is 14.6% (active).

Question: O=C(c1cccc(F)c1)N1CCN(C(=O)c2cc(-c3ccc(Cl)cc3Cl)on2)CC1 was tested. Which activation did it give?
Answer: The activation was 3.41% (inactive).

Question: COCCOC(=O)c1sc(=S)n(CCOC)c1N was tested. Which activation did it give?
Answer: The activation was 7.49% (inactive).

Question: How did the activation turn out when CN(C)Cc1c(O)ccc2c1O/C(=C\C=C\c1ccccc1)C2=O was run?
Answer: The activation was 6.64% (inactive).

Question: COc1ccc(-n2c(O)c(/C=N/NS(=O)(=O)c3ccc(C)c([N+](=O)[O-])c3)c3ccccc3c2=O)cc1OC was tested. Which activation did it give?
Answer: Its activation is 3.31% (inactive).

Question: With N/C(COc1cc(Cl)cc(Cl)c1)=N\O as the compound, how does the activation read?
Answer: Its activation is 153% (active).

Question: For CN(CC(=O)NCc1ccco1)S(=O)(=O)c1cccc2cccnc12, which activation is on record?
Answer: Its activation is 32.8% (active).

Question: With O=[n+]1c2c(n([O-])c3ccccc31)CCC2 as the compound, how does the activation read?
Answer: Its activation is 29.4% (active).

Question: How did the activation turn out when C=CCOc1ccc(Br)cc1CNCC was run?
Answer: The activation was 29.4% (active).

Question: For COc1ccc(C(=O)NCC(=O)N2CCN(C(=O)c3ccco3)CC2)cc1OC, which activation is on record?
Answer: The activation was 47.6% (active).

Question: For O=C1N(c2cccc(Cl)c2)C(c2ccccc2)N2CCCN12 (stereo not given), which activation is on record?
Answer: Its activation is 6.5% (inactive).

Question: How did the activation turn out when CCC(=O)Nc1ccc(NC(=S)NC(=O)c2oc3ccccc3c2C)cc1 was run?
Answer: Its activation is 1.23% (inactive).

Question: For COCCNC(=O)c1c(CS(=O)(=O)c2ccccc2)noc1C(=O)NCc1ccccc1, which activation is on record?
Answer: The activation was -1.16% (inactive).

Question: With C[n+]1c2cc(N)ccc2cc2ccc(N)cc21 as the compound, how does the activation read?
Answer: The activation was 6.45% (inactive) and 14.5% (active).

Question: With COc1ccc2cc(C(=O)N/N=C/c3sc4ccccc4c3O)ccc2c1 as the compound, how does the activation read?
Answer: The activation was 277% (active).

Question: How did the activation turn out when C=C[C@@](C)(O)CC[C@@H]1[C@@]2(C)CCCC(C)(C)[C@@H]2CC[C@@]1(C)O was run?
Answer: Its activation is 6.12% (inactive).

Question: How did the activation turn out when O=C(CCSc1ccccc1)N1CCN(C(=O)c2ccco2)CC1 was run?
Answer: Its activation is 135% (active).

Question: Which activation does the source give for C(=Cc1c[nH]c2ccccc12)c1nccc2ccccc12 here?
Answer: The activation was 16.3% (active).

Question: For O=C(c1ccccc1)[C@@H]1[C@@H]2C(=O)N(c3ccc(F)cc3)C(=O)[C@@H]2C2CCCN21 (stereo not given in full), which activation is on record?
Answer: The activation was 22.7% (active).

Question: Which activation does the source give for NC(=O)NC(Cc1ccccc1)C(=O)NCC1(N2CCCCC2)CCCCC1 (stereo not given) here?
Answer: Its activation is 9.4% (inactive).

Question: How did the activation turn out when CCCN1C(=O)/C(=C\C=C2\N(CC)c3ccccc3C2(C)C)SC1=S was run?
Answer: The activation was 10.1% (inactive).

Question: Cc1ccsc1/C=C/C1=Cc2c(sc(NC(=O)CSc3n[nH]c(N)n3)c2C#N)C(C)(C)C1 was tested. Which activation did it give?
Answer: Its activation is 6.84% (inactive).

Question: With CN1c2ccc(C=O)c3c(C=O)ccc(c23)N(C)C1(C)C as the compound, how does the activation read?
Answer: The activation was 1.58% (inactive).

Question: With CC(C)(C)c1ccc(C(=O)Nc2cccc3ncccc23)cc1 as the compound, how does the activation read?
Answer: Its activation is 10.2% (inactive).

Question: For CCN(CC)Cc1c(O)ccc2c1O/C(=C\C=C\c1ccccc1)C2=O, which activation is on record?
Answer: Its activation is 13.5% (active).

Question: CCC(C)(C)NC(=O)C(c1ccc(F)cc1)N(Cc1ccco1)C(=O)c1cnccn1 (stereo not given) was tested. Which activation did it give?
Answer: Its activation is 70.6% (active).

Question: CC1CC(C)CN(CCOCCSc2ccccc2)C1 (stereo not given) was tested. Which activation did it give?
Answer: Its activation is 76.1% (active).

Question: How did the activation turn out when Cc1ccc(C)c(N2CCN(C(=O)CN3C(=S)NC(C)(C)CC3C)CC2)c1 (stereo not given) was run?
Answer: Its activation is 42.4% (active).

Question: For O=S(=O)(/N=C(/Nc1nc2ccccc2s1)c1ccccc1)c1ccc(F)cc1, which activation is on record?
Answer: The activation was 11.4% (inactive).

Question: CCCCOc1ccc(C2OC34CCCCC3C(C#N)(C#N)C2(C#N)C(=N)O4)cc1 (stereo not given) was tested. Which activation did it give?
Answer: Its activation is 6.95% (inactive).

Question: With Cc1cc(S(=O)(=O)Cc2noc(-c3c(C)noc3C)n2)c(C)cc1Cl as the compound, how does the activation read?
Answer: Its activation is 5.06% (inactive).

Question: COc1cc(/C=C2\CCC(C)C3=C(c4cc(OC)c(OC)c(OC)c4)C(C#N)=C(N)OC32)cc(OC)c1OC (stereo not given) was tested. Which activation did it give?
Answer: The activation was 36.4% (active).

Question: COc1ccc(CC(=O)N(C)Cc2cccc(F)c2)cc1S(=O)(=O)N1CCOCC1 was tested. Which activation did it give?
Answer: The activation was 12.3% (active).

Question: With Cn1c(/C(C#N)=C/c2ccc(-c3ccc(S(N)(=O)=O)cc3)o2)nc2ccccc21 as the compound, how does the activation read?
Answer: Its activation is 9.43% (inactive).
